The values that follow come from ChEMBL document CHEMBL1134473, “Synthesis and biological evaluation of pyrrolinic isosteres of rilmenidine. Discovery of cis-/trans-dicyclopropylmethyl-(4,5-dimethyl-4,5-dihydro-3H-pyrrol-2-yl)-amine (LNP 509), an I1 imidazoline receptor selective ligand with hypotensive activity” (J Med Chem, 2001).

A short description of the assay: Displacement of [3H]RX-821002 from alpha-2 adrenergic receptor of calf frontal cortex membranes. The format is tissue-based, Bos taurus. The method in brief:
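Calf frontal cortex membranes (0.5 mg protein/mL) incubated 60 min at 25 °C with 0.8 nM [3H]RX821002 plus 0.3 µM 5HT to mask 5HT1A sites, in 50 mM sodium phosphate pH 7.4, drug 10^-9 to 10^-4 M. Nonspecific binding with 10 µM phentolamine. Bound ligand separated by GF/C filtration and counted. Three experiments in triplicate; Ki by Cheng-Prusoff.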
Background: In a radioligand displacement assay an active substance lowers the binding of a labelled ligand.

Turning to `C1CN=C(NC(C2CC2)C2CC2)C1`, the Log Ki was more than -5.
The figure for `C1CCC2N=C(NC(C3CC3)C3CC3)CC2C1` (stereo not drawn) is more than -5; for `CC1CCC(NC(C2CC2)C2CC2)=N1` (stereo not drawn) it is more than -5; for `CC1CCN=C1NC(C1CC1)C1CC1` (stereo not drawn) it is more than -5.
The molecule `CCC1CCC(NC(C2CC2)C2CC2)=N1` (stereo not drawn) returned a Log Ki of more than -5.
The figure for `CC1CN=C(NC(C2CC2)C2CC2)C1` (stereo not drawn) is more than -5; for `CC1CC(NC(C2CC2)C2CC2)=NC1C` (mixture of isomers) it is more than -5.
Then `C1COC(NC(C2CC2)C2CC2)=N1` [RILMENIDINE], with -7.25.
